Data as given in ChEMBL document CHEMBL1149444, “Discovery of imidazo[1,2-b][1,2,4]triazines as GABA(A) alpha2/3 subtype selective agonists for the treatment of anxiety” (J Med Chem, 2006).
Activity calls are given as the source filed them. The rule behind the calls is not given here.

Experiments:
[1] = target: GABA-A receptor; alpha-5/beta-3/gamma-2 (Homo sapiens) (UniProt P18507+P28472+P31644); assay: Efficacy against recombinant human GABAA alpha-5 receptor plus beta3gamma2 expressed in L(tk-) cells by whole cell patch clamp method relative to chlordiazepoxide; assay type: functional, cell-based
In short: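 Whole-cell patch clamp on L(tk-) cells stably expressing human alpha subunit plus beta3gamma2. GABA applied at an EC20-equivalent concentration. Modulation of that current measured across increasing test-compound concentrations. Efficacy is expressed relative to the maximal response to the full agonist chlordiazepoxide, set at 1.00.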

[2] = Half life in dog at 1 mg/kg, iv or 1 mg/kg, po; assay type: ADME, organism-based, Canis lupus familiaris; conditions: in vivo
In short: (§1)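 Pharmacokinetics in rat, dog or rhesus after 1 mg/kg iv and 1 mg/kg po dosing. Plasma clearance (mL/min/kg), half-life (h), volume of distribution (L/kg) and oral bioavailability (%) were derived.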

[3] = Volume of distribution in rat at 1 mg/kg, iv or 1 mg/kg, po; assay type: ADME, organism-based; conditions: in vivo, read-out: Vdss
In short: (§2)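 Rat pharmacokinetics after dosing at 1 mg/kg iv and 1 mg/kg po. Plasma clearance in mL/min/kg, half-life in h and volume of distribution in L/kg.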

Rattus norvegicus = assay: Activity in rat elevated plus maze assay at 1 mg/kg, po; assay type: functional, organism-based; parameters: dose 1 mg/kg
In short: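 Rats given test compound orally 30 min before a 5 min elevated plus maze session; vehicle 0.5% methyl cellulose po. Read-out is time on open arms as percentage of total time. n = 18 per group. Significance versus vehicle at p < 0.05.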

[4] = target: T1, GABA-A receptor; alpha-5/beta-3/gamma-2 (Homo sapiens, UniProt P18507+P28472+P31644); assay: Displacement of [3H] Ro15-1788 from recombinant human GABAA alpha-5 receptor plus beta3gamma2 expressed in L(tk-) cells; assay type: cell-based
T1 sequence (P18507 whole entry): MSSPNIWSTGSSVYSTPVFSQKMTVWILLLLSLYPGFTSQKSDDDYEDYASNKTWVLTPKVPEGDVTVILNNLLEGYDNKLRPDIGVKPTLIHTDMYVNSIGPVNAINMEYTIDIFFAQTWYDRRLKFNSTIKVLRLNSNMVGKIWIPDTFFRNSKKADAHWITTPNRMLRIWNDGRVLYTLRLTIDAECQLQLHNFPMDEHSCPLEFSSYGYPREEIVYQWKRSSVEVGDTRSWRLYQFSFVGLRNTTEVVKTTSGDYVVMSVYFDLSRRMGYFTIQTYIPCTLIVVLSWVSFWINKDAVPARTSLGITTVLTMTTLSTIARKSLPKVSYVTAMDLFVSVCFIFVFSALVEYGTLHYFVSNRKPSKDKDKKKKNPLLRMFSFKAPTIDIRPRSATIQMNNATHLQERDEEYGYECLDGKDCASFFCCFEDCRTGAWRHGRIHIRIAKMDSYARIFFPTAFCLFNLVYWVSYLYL
T1 sequence (P28472 whole entry): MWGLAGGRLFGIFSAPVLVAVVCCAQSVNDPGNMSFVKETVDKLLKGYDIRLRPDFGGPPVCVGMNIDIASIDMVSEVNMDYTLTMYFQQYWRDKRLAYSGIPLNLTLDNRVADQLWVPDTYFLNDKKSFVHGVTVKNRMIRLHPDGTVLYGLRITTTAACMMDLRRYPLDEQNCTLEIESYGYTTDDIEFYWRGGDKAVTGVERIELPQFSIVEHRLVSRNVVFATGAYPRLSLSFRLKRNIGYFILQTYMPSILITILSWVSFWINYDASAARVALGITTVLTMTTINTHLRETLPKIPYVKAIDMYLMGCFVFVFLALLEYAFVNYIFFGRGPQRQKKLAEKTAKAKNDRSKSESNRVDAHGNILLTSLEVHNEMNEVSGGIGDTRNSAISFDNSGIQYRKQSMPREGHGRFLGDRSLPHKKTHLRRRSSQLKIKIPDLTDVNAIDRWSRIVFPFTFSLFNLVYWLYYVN
T1 sequence (P31644 whole entry): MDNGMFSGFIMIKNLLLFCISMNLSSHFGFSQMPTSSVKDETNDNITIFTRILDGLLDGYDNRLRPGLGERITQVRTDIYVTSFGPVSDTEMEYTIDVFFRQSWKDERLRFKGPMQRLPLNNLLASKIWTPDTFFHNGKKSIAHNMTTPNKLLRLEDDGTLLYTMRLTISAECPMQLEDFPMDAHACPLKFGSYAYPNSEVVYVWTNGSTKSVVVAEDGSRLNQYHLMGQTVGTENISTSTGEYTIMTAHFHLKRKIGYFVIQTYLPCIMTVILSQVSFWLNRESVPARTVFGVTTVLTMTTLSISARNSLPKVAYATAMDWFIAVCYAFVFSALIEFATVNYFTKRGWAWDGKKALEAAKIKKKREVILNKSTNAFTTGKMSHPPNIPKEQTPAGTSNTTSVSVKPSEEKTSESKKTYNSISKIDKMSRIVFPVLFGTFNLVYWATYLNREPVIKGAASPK
In short: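 Inhibition of [3H]Ro15-1788 binding to human recombinant GABAA receptors stably expressed in L(tk-) cells, alpha subunit combined with beta3 and gamma2. Six to eight test concentrations spaced in half-log units. Ki reported as geometric mean of n = 2-12.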

[5] = Plasma clearance in dog at 1 mg/kg, iv or 1 mg/kg, po; assay type: ADME, organism-based, Canis lupus familiaris; in short: as §1
[6] = Plasma clearance in rat at 1 mg/kg, iv or 1 mg/kg, po; assay type: ADME, organism-based; in short: as §2
Squirrel monkey [7] = assay: Sedation in squirrel monkey conditioned emotional response test at 10 mg/kg, po; assay type: functional, organism-based; parameters: dose 10 mg/kg; conditions: Saimiri sciureus
In short: (§3)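 Squirrel monkeys dosed po in 0.5% methyl cellulose vehicle. Anxiolysis was read as reversal of the suppression of lever pressing caused by a light cue signalling possible electric shock. Sedation was read as the rate of lever pressing for fruit juice reward on an RPI30 schedule. n = 10-11 per group, p < 0.05 versus vehicle.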

[8] = target: GABA-A receptor; alpha-3/beta-3/gamma-2 (Homo sapiens) (UniProt P18507+P28472+P34903); assay: Efficacy against recombinant human GABAA alpha3 receptor plus beta-3-gamma-2 expressed in L(tk-) cells by whole cell patch clamp method relative to chlordiazepoxide; assay type: functional, cell-based
In short: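 Whole-cell patch clamp on L(tk-) cells stably expressing the receptor (alpha plus beta3gamma2). GABA applied at an EC20-equivalent concentration. Modulation of the current measured with increasing test concentrations. Efficacy expressed relative to the maximal chlordiazepoxide response (set at 1.00) or as a percentage.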

Squirrel monkey [9] = assay: Anxiolytic effect in squirrel monkey conditioned emotional response test at 0.3 mg/kg, po; assay type: functional, organism-based; parameters: dose 0.3 mg/kg; conditions: Saimiri sciureus; in short: as §3

CC(C)(O)c1cnn2c(-c3ccc(F)c(-c4c(F)cccc4C#N)c3)cnc2n1
Efficacy [1]: 0.37%
half-life [2]: 6.5 h
Vd [3]: 2.1 L/kg
Activity (Rattus norvegicus): Active
Ki [4]: 1.1 nM
clearance [5]: 4.6 mL/min/kg
clearance [6]: 2.4 mL/min/kg
Activity (Squirrel monkey [7]): inactive
Efficacy [8]: 50%
Activity (Squirrel monkey [9]): Active
